In ChEMBL document CHEMBL5058577, “EUbOPEN Chemogenomics Library 2 (Multiplex)” (2022):

Tested on: HEK-293T
Assay: Multiplex assay against HEK293T
Assay type: toxicity, cell-based
Conditions: human
Summary of the method: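 Phenotypes for tubulin, mitochondrial mass and membrane permeability are expressed as per cents of healthy-nucleus cells. Cells were stained live at seeding with Hoechst33342, BioTracker Green Microtubule Cytoskeleton Dye, MitoTracker Red and Annexin V Alexa Fluor 680, then imaged after compound addition on a CQ1 microscope at 37°C and 5% CO2. Machine-learning gating in CellPathfinder separated Hoechst high-intensity objects from normal cells, divided normal cells by nuclear state (healthy, pyknosed, fragmented) and divided pyknosed cells into mitotic or apoptotic.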

[1] = 12 h, 1 µM, compound concentration 1 uM, replicate 1
[2] = 12 h, 1 µM, compound concentration 1 uM, replicate 2
[3] = 12 h, 10 µM, compound concentration 10 uM, replicate 1
[4] = 12 h, 10 µM, compound concentration 10 uM, replicate 2
[5] = 24 h, 1 µM, compound concentration 1 uM, replicate 1
[6] = 24 h, 1 µM, compound concentration 1 uM, replicate 2
[7] = 24 h, 10 µM, compound concentration 10 uM, replicate 1
[8] = 24 h, 10 µM, compound concentration 10 uM, replicate 2
[9] = 48 h, 1 µM, compound concentration 1 uM, replicate 1
[10] = 48 h, 1 µM, compound concentration 1 uM, replicate 2
[11] = 48 h, 10 µM, compound concentration 10 uM, replicate 1
[12] = 48 h, 10 µM, compound concentration 10 uM, replicate 2

CCCCCCNC(=O)Nc1ccc(S(=O)(=O)Nc2ccc(CCNC[C@H](O)COc3ccc(O)cc3)cc2)cc1 [L-755507]
Population Apoptotic (%) [1]: 35%
Population Fragmented Nuclei (%) [1]: 8%
Population Healthy Nuclei (%) [1]: 84%
Population Hoechst High Intensity Objects (%) [1]: 7%
Population Membrane Permeable-Phenotype (%) [1]: 0%
Population Mitochondria Different-Phenotype (%) [1]: 39%
Population Mitotic Cells (%) [1]: 64%
Population Normal (%) [1]: 92%
Population Pyknosed Nuclei (%) [1]: 7%
Population Tubulin-Different-Phenotype (%) [1]: 28%
Total Cell Count [1]: 494
Population Apoptotic (%) [2]: 31%
Population Fragmented Nuclei (%) [2]: 6%
Population Healthy Nuclei (%) [2]: 83%
Population Mitochondria Different-Phenotype (%) [2]: 64%
Population Mitotic Cells (%) [2]: 68%
Population Pyknosed Nuclei (%) [2]: 10%
Population Tubulin-Different-Phenotype (%) [2]: 32%
Total Cell Count [2]: 403
Population Apoptotic (%) [3]: 58%
Population Fragmented Nuclei (%) [3]: 10%
Population Healthy Nuclei (%) [3]: 74%
Population Hoechst High Intensity Objects (%) [3]: 17%
Population Membrane Permeable-Phenotype (%) [3]: 0%
Population Mitochondria Different-Phenotype (%) [3]: 69%
Population Mitotic Cells (%) [3]: 41%
Population Normal (%) [3]: 82%
Population Pyknosed Nuclei (%) [3]: 14%
Population Tubulin-Different-Phenotype (%) [3]: 68%
Total Cell Count [3]: 384
Population Apoptotic (%) [4]: 71%
Population Fragmented Nuclei (%) [4]: 8%
Population Healthy Nuclei (%) [4]: 79%
Population Hoechst High Intensity Objects (%) [4]: 7%
Population Mitochondria Different-Phenotype (%) [4]: 87%
Population Mitotic Cells (%) [4]: 28%
Population Normal (%) [4]: 92%
Population Pyknosed Nuclei (%) [4]: 11%
Population Tubulin-Different-Phenotype (%) [4]: 61%
Total Cell Count [4]: 341
Population Apoptotic (%) [5]: 19%
Population Fragmented Nuclei (%) [5]: 9%
Population Healthy Nuclei (%) [5]: 80%
Population Hoechst High Intensity Objects (%) [5]: 5%
Population Membrane Permeable-Phenotype (%) [5]: 0%
Population Mitochondria Different-Phenotype (%) [5]: 20%
Population Mitotic Cells (%) [5]: 80%
Population Normal (%) [5]: 94%
Population Pyknosed Nuclei (%) [5]: 9%
Population Tubulin-Different-Phenotype (%) [5]: 20%
Total Cell Count [5]: 634
Population Apoptotic (%) [6]: 30%
Population Fragmented Nuclei (%) [6]: 11%
Population Hoechst High Intensity Objects (%) [6]: 4%
Population Mitochondria Different-Phenotype (%) [6]: 42%
Population Mitotic Cells (%) [6]: 70%
Population Normal (%) [6]: 95%
Population Pyknosed Nuclei (%) [6]: 7%
Population Tubulin-Different-Phenotype (%) [6]: 22%
Total Cell Count [6]: 547
Population Apoptotic (%) [7]: 26%
Population Fragmented Nuclei (%) [7]: 8%
Population Healthy Nuclei (%) [7]: 80%
Population Hoechst High Intensity Objects (%) [7]: 14%
Population Membrane Permeable-Phenotype (%) [7]: 0%
Population Mitochondria Different-Phenotype (%) [7]: 59%
Population Mitotic Cells (%) [7]: 73%
Population Normal (%) [7]: 85%
Population Pyknosed Nuclei (%) [7]: 11%
Population Tubulin-Different-Phenotype (%) [7]: 42%
Total Cell Count [7]: 461
Population Apoptotic (%) [8]: 48%
Population Fragmented Nuclei (%) [8]: 7%
Population Healthy Nuclei (%) [8]: 83%
Population Hoechst High Intensity Objects (%) [8]: 9%
Population Mitochondria Different-Phenotype (%) [8]: 68%
Population Mitotic Cells (%) [8]: 51%
Population Normal (%) [8]: 90%
Population Pyknosed Nuclei (%) [8]: 9%
Population Tubulin-Different-Phenotype (%) [8]: 51%
Total Cell Count [8]: 402
Population Apoptotic (%) [9]: 10%
Population Fragmented Nuclei (%) [9]: 12%
Population Healthy Nuclei (%) [9]: 81%
Population Hoechst High Intensity Objects (%) [9]: 3%
Population Membrane Permeable-Phenotype (%) [9]: 2%
Population Mitochondria Different-Phenotype (%) [9]: 16%
Population Mitotic Cells (%) [9]: 89%
Population Normal (%) [9]: 96%
Population Pyknosed Nuclei (%) [9]: 6%
Population Tubulin-Different-Phenotype (%) [9]: 15%
Total Cell Count [9]: 1052
Population Apoptotic (%) [10]: 15%
Population Fragmented Nuclei (%) [10]: 13%
Population Healthy Nuclei (%) [10]: 80%
Population Hoechst High Intensity Objects (%) [10]: 5%
Population Mitochondria Different-Phenotype (%) [10]: 24%
Population Mitotic Cells (%) [10]: 84%
Population Normal (%) [10]: 94%
Population Tubulin-Different-Phenotype (%) [10]: 20%
Total Cell Count [10]: 775
Population Apoptotic (%) [11]: 46%
Population Fragmented Nuclei (%) [11]: 15%
Population Healthy Nuclei (%) [11]: 75%
Population Hoechst High Intensity Objects (%) [11]: 11%
Population Membrane Permeable-Phenotype (%) [11]: 1%
Population Mitochondria Different-Phenotype (%) [11]: 36%
Population Mitotic Cells (%) [11]: 53%
Population Normal (%) [11]: 88%
Population Pyknosed Nuclei (%) [11]: 9%
Population Tubulin-Different-Phenotype (%) [11]: 32%
Total Cell Count [11]: 598
Population Apoptotic (%) [12]: 65%
Population Fragmented Nuclei (%) [12]: 13%
Population Healthy Nuclei (%) [12]: 80%
Population Hoechst High Intensity Objects (%) [12]: 8%
Population Membrane Permeable-Phenotype (%) [12]: 0%
Population Mitochondria Different-Phenotype (%) [12]: 47%
Population Mitotic Cells (%) [12]: 34%
Population Normal (%) [12]: 91%
Population Pyknosed Nuclei (%) [12]: 5%
Population Tubulin-Different-Phenotype (%) [12]: 39%
Total Cell Count [12]: 596
